Source: ChEMBL document CHEMBL3102757, “Synthesis and evaluation of the antiparasitic activity of bis-(arylmethylidene) cycloalkanones” (Eur J Med Chem, 2014)
The source made the active and inactive calls. No cut-off for these calls is given here.

Assays:
[1] = target: Cruzipain (Trypanosoma cruzi) (UniProt P25779); assay: Inhibition of Trypanosoma cruzi recombinant cruzaine using Z-FR-AMC as substrate at 100 uM preincubated for 10 mins measured for 5 mins by spectrophotometric analysis in presence of triton relative to DMSO-treated control
Summary of the method: (§1)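 Fluorescence at ex 340/em 440 nm followed 5 min. Compounds screened at 100 µM. The main screen used 0.01% Triton without pre-incubation. Checks used 0.1% or no Triton and a 10-min pre-incubation. Triplicates, activity versus DMSO control.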

[2] = target: Cruzipain (Trypanosoma cruzi) (UniProt P25779); assay: Inhibition of Trypanosoma cruzi recombinant cruzaine using Z-FR-AMC as substrate at 100 uM preincubated for 10 mins measured for 5 mins by spectrophotometric analysis relative to DMSO-treated control; summary of the method: as §1
[3] = target: T1, Glutathione reductase, mitochondrial (Homo sapiens, UniProt P00390); assay: Inhibition of human recombinant glutathione reductase using glutathione as substrate preincubated for 30 mins by colorimetric assay
T1 sequence (P00390 whole entry): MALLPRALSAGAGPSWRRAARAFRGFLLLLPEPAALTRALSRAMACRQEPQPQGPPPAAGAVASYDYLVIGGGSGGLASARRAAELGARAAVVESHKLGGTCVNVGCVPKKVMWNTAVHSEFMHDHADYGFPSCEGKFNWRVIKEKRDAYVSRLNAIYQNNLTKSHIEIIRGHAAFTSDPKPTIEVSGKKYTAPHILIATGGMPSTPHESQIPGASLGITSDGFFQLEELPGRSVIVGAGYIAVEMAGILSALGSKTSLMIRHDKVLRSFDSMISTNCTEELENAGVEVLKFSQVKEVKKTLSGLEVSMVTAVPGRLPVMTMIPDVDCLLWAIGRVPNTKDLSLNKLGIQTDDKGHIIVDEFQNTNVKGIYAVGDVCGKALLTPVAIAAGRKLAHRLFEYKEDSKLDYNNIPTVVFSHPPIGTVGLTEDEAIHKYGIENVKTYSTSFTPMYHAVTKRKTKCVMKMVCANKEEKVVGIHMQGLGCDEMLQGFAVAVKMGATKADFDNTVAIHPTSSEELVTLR
Summary of the method: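 Recombinant human glutathione reductase (10 mU) in 100 mM potassium phosphate pH 7.0, 1 mM EDTA, 400 µM NADPH. Pre-incubated with compound 30 min at 27 °C. Started with oxidized glutathione (10 µL of 1 mM stock). […] Carmustine positive control.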

[4] = target: Trypanothione reductase (Trypanosoma cruzi, UniProt P28593); assay: Inhibition of Trypanosoma cruzi trypanothione reductase expressed in Escherichia coli BL21(DE3) assessed as reduction of oxidized trypanothione preincubated for 30 mins measured for 30 mins by spectrophotometric analysis
[5] = Selectivity index, ratio of CC50 for mouse peritoneal macrophages to IC50 for Leishmania amazonensis IFLA/BR/1967/PH-8 promastigotes; assay type: functional
Summary of the method: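 Ratio of peritoneal macrophage CC50 (MTT, 24 h) to promastigote IC50 (MTT, 48 h).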

[6] = Cytotoxicity against mouse peritoneal macrophages after 24 hrs by MTT assay; assay type: cell-based, Peritoneal macrophage cell
Summary of the method: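 Murine peritoneal macrophages (5×10^5) cultured 24 h with a range of compound concentrations. Viability read by MTT, given as % lysis relative to cultures treated with amphotericin B (1 µg/mL).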

[7] = tested on: Trypanosoma cruzi; assay: Trypanocidal activity against Trypanosoma cruzi Tulahuen amastigotes infected in mouse L929 cells assessed as parasite growth inhibition after 7 days by beta-galactosidase assay; assay type: functional, organism-based; conditions: L929, 168 h
Summary of the method: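 L-929 fibroblasts (4.0×10^3/well) infected with β-galactosidase-expressing Tulahuen trypomastigotes (4.0×10^4/well) for 2 h, then washed. Compounds added at 48 h, in tetraplicate, RPMI without phenol red plus 10% FBS. After 7 days, chlorophenol red β-D-galactopyranoside (100 µM) and 0.1% Nonidet P-40 added overnight at 37 °C. Read at 570 nm as % growth inhibition. Benznidazole control.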

[8] = tested on: Leishmania amazonensis; assay: Antileishmanial activity against Leishmania amazonensis IFLA/BR/1967/PH-8 promastigotes assessed as parasite growth inhibition after 48 hrs by MTT assay; conditions: IFLA/BR/1967/PH-8, 48 h
[9] = Selectivity index, ratio of CC50 for mouse L929 cells to IC50 for Trypanosoma cruzi Tulahuen amastigotes; assay type: functional
Summary of the method: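 Ratio of L-929 CC50 (alamarBlue, 96 h) to amastigote IC50 from the β-galactosidase infection assay.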

[10] = Cytotoxicity against mouse L929 cells after 96 hrs by Alamar blue assay; assay type: cell-based
Summary of the method: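 L-929 fibroblasts seeded at 4.0×10^3 per well, same culture timing as the infection assay, exposed to rising concentrations for 96 h in tetraplicate. alamarBlue added, absorbance at 570 and 600 nm after 4–6 h. Viability as % reduction versus untreated cells. CC50 by linear interpolation.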

Trypanothione reductase, sequence (P28593 whole entry): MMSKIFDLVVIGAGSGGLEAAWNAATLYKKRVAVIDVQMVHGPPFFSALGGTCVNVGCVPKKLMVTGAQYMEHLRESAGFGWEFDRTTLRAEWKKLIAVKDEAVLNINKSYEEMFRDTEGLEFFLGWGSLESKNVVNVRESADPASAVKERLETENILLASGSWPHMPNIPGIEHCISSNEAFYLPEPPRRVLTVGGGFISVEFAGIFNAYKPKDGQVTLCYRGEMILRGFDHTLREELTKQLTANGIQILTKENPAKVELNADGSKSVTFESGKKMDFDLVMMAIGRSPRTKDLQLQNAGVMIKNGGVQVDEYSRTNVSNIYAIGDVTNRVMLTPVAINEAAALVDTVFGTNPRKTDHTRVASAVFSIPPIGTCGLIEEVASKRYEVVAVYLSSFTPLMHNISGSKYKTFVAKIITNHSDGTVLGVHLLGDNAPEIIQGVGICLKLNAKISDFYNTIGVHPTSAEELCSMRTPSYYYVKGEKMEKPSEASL
Cruzipain (Trypanosoma cruzi), sequence (P25779 123-467 limits assumed): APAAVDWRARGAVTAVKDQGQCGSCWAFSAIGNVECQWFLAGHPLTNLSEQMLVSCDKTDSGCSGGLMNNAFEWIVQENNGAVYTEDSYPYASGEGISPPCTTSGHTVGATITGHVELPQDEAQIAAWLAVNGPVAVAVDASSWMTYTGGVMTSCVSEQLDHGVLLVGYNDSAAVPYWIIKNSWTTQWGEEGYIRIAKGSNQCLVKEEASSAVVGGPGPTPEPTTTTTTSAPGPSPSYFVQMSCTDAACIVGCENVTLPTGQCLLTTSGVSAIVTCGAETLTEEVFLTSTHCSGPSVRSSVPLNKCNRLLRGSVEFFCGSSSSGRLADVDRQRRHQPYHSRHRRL

inhibition [1] | inhibition [2] [%] | IC50 [3] [µM] | IC50 [4] [µM] | Compound | Ratio CC50/IC50 [5] | CC50 at 24 h [6] [µM] | IC50 [7] [µM] | IC50 [8] [µM] | Ratio CC50/IC50 [9] | CC50 at 96 h [10] [µM]
inactive | 16 | > 100 | > 100 | O=C1/C(=C/c2ccc(Cn3cc(CCO)nn3)cc2)CC/C1=C\c1ccc(Cn2cc(CCO)nn2)cc1 | 1.2 | 60.4 | > 250 | 50.9 | – | –
inactive | 23 | > 100 | > 100 | O=C1/C(=C/c2ccncc2)CC/C1=C\c1ccncc1 | – | – | > 250 | – | – | –
– | – | – | – | O=C(Cn1ccnc1[N+](=O)[O-])NCc1ccccc1 [BENZNIDAZOLE] | – | – | – | – | >262 | > 1000
inactive | 31 | > 100 | 45.8 | O=C1/C(=C/c2ccccc2)CCC/C1=C\c1ccccc1 [2,6-DIBENZYLIDENECYCLOHEXANONE] | 6 | 50.6 | > 250 | 8.4 | – | –
– | – | > 100 | > 100 | CN(C)c1ccc(/C=C2\CC/C(=C\c3ccc(N(C)C)cc3)C2=O)cc1 | 0.4 | 17.6 | > 250 | 44.1 | – | –
– | – | > 100 | > 100 | Cc1ccc(/C=C2\CC/C(=C\c3ccc(C)cc3)C2=O)cc1 | 0.7 | 39.4 | > 250 | 52.6 | – | –
– | – | > 100 | > 100 | O=C1/C(=C/c2ccnc3ccccc23)CC/C1=C\c1ccnc2ccccc12 | 0.8 | 3.7 | 7 | 4.9 | 3.6 | 25.3
– | – | > 100 | > 100 | O=C1/C(=C/c2ccc[nH]2)CCC/C1=C\c1ccc[nH]1 | 15.7 | 83.2 | 249 | 5.3 | 1.5 | 375
– | – | > 100 | > 100 | O=C1/C(=C/c2cccc3cnccc23)CC/C1=C\c1cccc2cnccc12 | 23.8 | 21.4 | 31.3 | 0.9 | 16 | 500
inactive | 19 | > 100 | > 100 | O=C1/C(=C/c2cccc3cnccc23)CCC/C1=C\c1cccc2cnccc12 | 9.3 | 78.1 | 68.7 | 8.4 | 2.7 | 188
– | – | > 100 | > 100 | O=C1/C(=C/c2ccc(Cn3cc(-c4ccccc4)nn3)cc2)CC/C1=C\c1ccc(Cn2cc(-c3ccccc3)nn2)cc1 | – | – | > 250 | – | – | –
– | – | – | – | C[C@@H]1[C@H](O)[C@@H](C)/C=C/C=C/C=C/C=C/C=C/C=C/C=C/[C@H](O[C@@H]2O[C@H](C)[C@@H](O)[C@H](N)[C@@H]2O)C[C@@H]2O[C@](O)(C[C@@H](O)C[C@@H](O)[C@H](O)CC[C@@H](O)C[C@@H](O)CC(=O)O[C@H]1C)C[C@H](O)[C@H]2C(=O)O [AMPHOTERICIN B] | 8.8 | 0.7 | – | 0.08 | – | –
inactive | 35 | > 100 | > 100 | O=C1/C(=C/c2ccc([N+](=O)[O-])cc2)CC/C1=C\c1ccc([N+](=O)[O-])cc1 | – | – | > 250 | – | – | –
– | – | > 100 | > 100 | O=C1/C(=C/c2ccc[nH]2)CC/C1=C\c1ccc[nH]1 | 3.8 | 55.8 | > 250 | 14.7 | – | –
inactive | 42 | > 100 | > 100 | O=C1/C(=C/c2ccnc3ccccc23)CCC/C1=C\c1ccnc2ccccc12 | 1 | 0.6 | > 250 | 0.6 | – | –
inactive | 66 | > 100 | 14.7 | O=C1/C(=C/c2ccncc2)CCC/C1=C\c1ccncc1 | 19.9 | 23.9 | > 250 | 1.2 | – | –
– | – | > 100 | > 100 | CN(C)c1ccc(/C=C2\CCC/C(=C\c3ccc(N(C)C)cc3)C2=O)cc1 | 1.1 | 20.8 | > 250 | 18.6 | – | –
inactive | 32 | > 100 | > 100 | Cc1ccc(/C=C2\CCC/C(=C\c3ccc(C)cc3)C2=O)cc1 | 0.2 | 19.7 | 230 | 110 | 1.1 | 250

Compound | inhibition [1] | inhibition [2] [%] | IC50 [3] [µM] | IC50 [4] [µM] | Ratio CC50/IC50 [5] | CC50 at 24 h [6] [µM] | IC50 [7] [µM] | IC50 [8] [µM] | Ratio CC50/IC50 [9] | CC50 at 96 h [10] [µM]
[N-]=[N+]=NCc1ccc(/C=C2\CC/C(=C\c3ccc(CN=[N+]=[N-])cc3)C2=O)cc1 | – | – | 228 | > 100 | – | – | > 250 | – | – | –
O=NN(CCCl)C(=O)NCCCl [CARMUSTINE] | – | – | 8.1 | – | – | – | – | – | – | –
O=C1/C(=C/c2ccccc2)CC/C1=C\c1ccccc1 | – | – | > 100 | > 100 | 1.6 | 76.2 | 73 | 46.6 | 5.1 | 375
